Source: ChEMBL document CHEMBL2062472, “N-(2-oxo-3-oxetanyl)carbamic acid esters as N-acylethanolamine acid amidase inhibitors: synthesis and structure-activity and structure-property relationships” (J Med Chem, 2012)

Tests used:
[1] = target: T1, N-acylethanolamine-hydrolyzing acid amidase (Rattus norvegicus, UniProt Q5KTC7); test: Inhibition of rat recombinant NAAA expressed in HEK293 cells using heptadecenoylethanolamide as substrate after 30 mins by LC/MS analysis; format: cell-based
T1 sequence (Q5KTC7 whole entry): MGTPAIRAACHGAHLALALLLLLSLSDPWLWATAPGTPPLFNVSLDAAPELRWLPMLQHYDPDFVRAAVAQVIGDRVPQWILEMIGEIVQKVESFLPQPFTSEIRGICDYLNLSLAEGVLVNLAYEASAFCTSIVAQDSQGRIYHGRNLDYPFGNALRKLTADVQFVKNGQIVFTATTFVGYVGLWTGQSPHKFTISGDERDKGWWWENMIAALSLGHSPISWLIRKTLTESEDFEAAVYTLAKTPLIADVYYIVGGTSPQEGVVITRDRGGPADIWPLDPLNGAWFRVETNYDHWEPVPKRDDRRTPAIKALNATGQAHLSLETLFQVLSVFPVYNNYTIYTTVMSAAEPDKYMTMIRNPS
In short: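 Recombinant rat NAAA incubated 30 min at 37 °C in 50 mM sodium hydrogen phosphate buffer pH 5.0 containing 0.1% Triton X-100, 3 mM DTT and heptadecenoylethanolamide substrate (50 mM as printed). The reaction was stopped with cold methanol containing 1 nmol heptadecanoic acid. Product was measured by LC/MS with negative ESI, selected ion monitoring at m/z 267.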

[2] = Apparent Half life of the compound in 0.01 M phosphate buffer at pH 5; format: physicochemical; settings: read-out: t1/2(app)
In short: (§1)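 Compound (from DMSO stock; 1% DMSO final) incubated at 1–100 μM final at 37 °C with shaking, ionic strength 0.15 M, in 0.01 M PBS pH 7.4 or 0.01 M phosphate buffer pH 5.0. Aliquots taken over time were analysed by RP-HPLC. Apparent t1/2 came from pseudo-first-order rate constants (linear regression of log[compound] vs time), reported as mean ± SD of three experiments.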

[3] = Apparent Half life of the compound in 0.01 M phosphate-buffered saline at pH 7.4; format: physicochemical; settings: read-out: t1/2(app); in short: as §1
[4] = Apparent half life of the compound in rat plasma by HPLC analysis; format: ADME, cell-free; settings: read-out: t1/2(app) (converted)
In short: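 Pooled heparinized plasma from male Wistar rats was diluted to 80% (v/v) with PBS pH 7.4. Compound was added at 5–100 μM final (1% DMSO) and incubated at 37 °C with shaking. Aliquots were quenched with 2 volumes of CH3CN, centrifuged, and analysed by RP-HPLC. t1/2 came from log[compound]-vs-time regression, as mean ± SD of three experiments.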

[5] = target: Albumin (Bos taurus, UniProt P02769); test: Apparent half life of the compound in bovine serum albumin in phosphate-buffered saline at pH 7.4; format: ADME; settings: cattle, read-out: t1/2(app)
Albumin, sequence (P02769 whole entry): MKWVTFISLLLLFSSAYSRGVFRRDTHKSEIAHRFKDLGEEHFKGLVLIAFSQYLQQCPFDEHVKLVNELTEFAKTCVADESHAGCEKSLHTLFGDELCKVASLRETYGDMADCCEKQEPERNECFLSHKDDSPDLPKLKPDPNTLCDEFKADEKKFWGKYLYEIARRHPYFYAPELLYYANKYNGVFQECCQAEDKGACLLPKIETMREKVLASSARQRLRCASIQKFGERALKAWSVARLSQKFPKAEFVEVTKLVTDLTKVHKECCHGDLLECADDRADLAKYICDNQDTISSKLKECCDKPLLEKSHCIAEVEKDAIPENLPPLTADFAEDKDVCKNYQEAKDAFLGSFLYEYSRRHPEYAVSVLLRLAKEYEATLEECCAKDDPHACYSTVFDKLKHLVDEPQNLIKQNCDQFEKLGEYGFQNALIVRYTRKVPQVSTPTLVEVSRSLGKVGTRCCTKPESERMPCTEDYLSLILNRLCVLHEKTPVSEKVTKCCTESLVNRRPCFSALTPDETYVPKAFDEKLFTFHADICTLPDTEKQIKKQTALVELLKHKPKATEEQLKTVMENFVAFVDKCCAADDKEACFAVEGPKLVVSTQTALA
In short: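 Compound incubated at 5–100 μM final (1% DMSO) at 37 °C in 20 mg/mL bovine serum albumin in PBS pH 7.4. Aliquots were quenched with 2 volumes of CH3CN, centrifuged, and analysed by RP-HPLC. Apparent t1/2 came from pseudo-first-order regression of log[compound] vs time.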

[6] = Apparent Half life of the compound in 0.01 M phosphate buffer at pH 5 in presence of 3 mM DTT; settings: read-out: t1/2(app)
[7] = Apparent half life of the compound in 50% v/v human plasma by HPLC analysis in presence of EDTA; format: ADME, cell-free; settings: 50% v/v plasma, with EDTA, read-out: t1/2(app)
In short: (§2)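 Rat or human plasma at 50% (v/v) was preincubated with BNPP, eserine, PMSF, EDTA or vehicle, then compound was added and kept at 37 °C. Aliquots taken at regular time points were quenched with 2 volumes of CH3CN, centrifuged, and analysed by RP-HPLC. Apparent t1/2 came from log[compound]-vs-time regression.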

[8] = Apparent half life of the compound in 50% v/v rat plasma by HPLC analysis in presence of PMSF; format: ADME, cell-free; settings: 50% v/v plasma, with PMSF, read-out: t1/2(app); in short: as §2
[9] = Apparent half life of the compound in 50% v/v rat plasma by HPLC analysis in presence of eserine; format: ADME, cell-free; settings: 50% v/v plasma, with eserine, read-out: t1/2(app); in short: as §2
[10] = Apparent half life of the compound in 50% v/v human plasma by HPLC analysis in presence of eserine; format: ADME, cell-free; settings: 50% v/v plasma, with eserine, read-out: t1/2(app); in short: as §2
[11] = Apparent half life of the compound in 50% v/v human plasma by HPLC analysis; format: ADME, cell-free; settings: 50% v/v plasma, read-out: t1/2(app); in short: as §2
[12] = Apparent half life of the compound in 50% v/v human plasma by HPLC analysis in presence of PMSF; format: ADME, cell-free; settings: 50% v/v plasma, with PMSF, read-out: t1/2(app); in short: as §2
[13] = Apparent half life of the compound in 50% v/v human plasma by HPLC analysis in presence of BNPP; format: ADME, cell-free; settings: 50% v/v plasma, with BNPP, read-out: t1/2(app); in short: as §2
[14] = Apparent half life of the compound in 50% v/v rat plasma by HPLC analysis; format: ADME, cell-free; settings: 50% v/v plasma, read-out: t1/2(app); in short: as §2
[15] = Apparent half life of the compound in 50% v/v rat plasma by HPLC analysis in presence of BNPP; format: ADME, cell-free; settings: 50% v/v plasma, with BNPP, read-out: t1/2(app); in short: as §2
[16] = Apparent half life of the compound in 50% v/v rat plasma by HPLC analysis in presence of EDTA; format: ADME, cell-free; settings: 50% v/v plasma, with EDTA, read-out: t1/2(app); in short: as §2
[17] = Drug degradation in 0.01 M phosphate buffer at pH 5 assessed as N-acylated L-serine product formation by HPLC-UV-MS analysis; format: physicochemical
In short: (§3)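 Compound incubated at 37 °C in 0.01 M phosphate buffer pH 5.0 or 0.01 M PBS pH 7.4 (μ = 0.15 M; 1% DMSO) for up to 3 days. Degradation products were followed by RP-HPLC-UV and ESI-MS on a C18 column with acetonitrile/10 mM ammonium acetate (pH 7.0) mobile phase. Products were quantified against calibration curves of pure standards.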

[18] = Drug degradation in 0.01 M phosphate-buffered saline at pH 7.4 assessed as N-acylated L-serine product formation by HPLC-UV-MS analysis; format: physicochemical; settings: buffer; in short: as §3
[19] = Drug degradation in 0.01 M phosphate buffer at pH 5 assessed as 2-Naphtholic acid product formation at > 2 hrs by HPLC-UV-MS analysis; format: physicochemical; settings: pH 5, 2 h; in short: as §3
[20] = Drug degradation in 0.01 M phosphate-buffered saline at pH 7.4 assessed as 2-naphtholic acid product formation after 24 hrs by HPLC-UV-MS analysis; format: physicochemical; settings: buffer, pH 7.4, 24 h; in short: as §3
[21] = Drug degradation in 0.01 M phosphate buffer at pH 5 assessed as N-(2-Naphthoyl)-L-serine product formation at > 2 hrs by HPLC-UV-MS analysis; format: physicochemical; settings: pH 5, 2 h; in short: as §3
[22] = Drug degradation in 0.01 M phosphate buffer at pH 5 assessed as time required for N-(2-Naphthoyl)-L-serine product formation by HPLC-UV-MS analysis; format: physicochemical; in short: as §3
[23] = Drug degradation in 0.01 M phosphate buffer at pH 5 assessed as O-(2-naphthoyl)-L-serine product formation by HPLC-UV-MS analysis; format: physicochemical; in short: as §3
[24] = Drug degradation in 0.01 M phosphate buffer at pH 5 assessed as time required for O-(2-naphthoyl)-L-serine product formation by HPLC-UV-MS analysis; format: physicochemical; in short: as §3
[25] = Drug degradation in 0.01 M phosphate-buffered saline at pH 7.4 assessed as N-(2-Naphthoyl)-L-serine product formation by HPLC-UV-MS analysis; format: physicochemical; settings: buffer; in short: as §3

Row | IC50 [1] [nM] | half-life [2] [min] | half-life [3] [min] | half-life [4] [min] | half-life [5] [min] | half-life [6] [min] | Drug degradation [17] | Drug degradation [18] | Compound | also measured
1 | 700 | – | – | – | – | – | – | – | O=C(N[C@@H]1COC1=O)OCc1ccccc1 | –
2 | 130 | 194 | 110 | < 0.167 | 11.4 | 134 | – | – | C[C@@H]1OC(=O)[C@@H]1NC(=O)OCCCCCc1ccccc1 | –
3 | – | 39.2 | 26.7 | < 0.167 | 1.2 | 30.5 | – | – | O=C(N[C@H]1COC1=O)OCc1ccccc1 | –
4 | > 100000 | – | – | – | – | – | – | – | O=C(NC1CCC1)OCc1ccccc1 [CYCLOBUTYLCARBAMIC ACID BENZYL ESTER] | –
5 | 10000 | – | – | – | – | – | – | – | C[C@H]1OC(=O)[C@H]1NC(=O)OCc1ccccc1 | –
6 | – | 115 | 93.5 | 0.233 | 15.1 | 114 | – | – | O=C1OCC1CCCCc1ccccc1 (centres undefined) | –
7 | 220 | 241 | 122 | 0.183 | 129 | 147 | – | – | C[C@@H]1OC(=O)[C@@H]1NC(=O)OC(C)(C)C | half-life [7]: 32 min; half-life [8]: 7.13 min; half-life [9]: 4.19 min; half-life [10]: 13.8 min; half-life [11]: 2.99 min; half-life [12]: 11.5 min; half-life [13]: 4.7 min; half-life [14]: 0.53 min; half-life [15]: 3.29 min; half-life [16]: 0.34 min
8 | 1000 | 185 | 108 | < 0.167 | 5.1 | 127 | – | – | C[C@@H]1OC(=O)[C@@H]1NC(=O)OCc1ccccc1 | –
9 | 580 | 43.4 | 33.7 | < 0.167 | 19.6 | 39 | – | – | CC(C)(C)OC(=O)N[C@H]1COC1=O | –
10 | > 100000 | – | – | – | – | – | – | – | O=C(N[C@@H](CO)C(=O)O)OCc1ccccc1 | –
11 | 500 | – | – | – | – | – | – | – | CC(C)(C)OC(=O)N[C@@H]1COC1=O | –
12 | 15000 | 29.7 | 3.3 | < 0.167 | 4.6 | 25.1 | – | – | O=C(NCc1ccccc1)N[C@H]1COC1=O | –
13 | – | 28.4 | 12.6 | 0.533 | 3.3 | 20.9 | Active | Active | O=C(N[C@H]1COC1=O)c1ccc(-c2ccccc2)cc1 | –
14 | – | 19 | 9.8 | < 0.167 | < 1 | 15.9 | Active | Active | O=C(N[C@H]1COC1=O)c1ccc2ccccc2c1 | Drug degradation [19]: Active; Drug degradation [20]: Active; Drug degradation [21]: Active; Time [22]: <= 2 hr; Drug degradation [23]: Active; Time [24]: <= 2 hr; Drug degradation [25]: Active
15 | 4900 | – | – | – | – | – | – | – | C[C@H]1OC(=O)[C@@H]1NC(=O)OC(C)(C)C | –
16 | – | 23.2 | 13.4 | 1.08 | 5.8 | 18.8 | Active | Active | O=C(N[C@H]1COC1=O)c1ccc(OCc2ccccc2)cc1 | –
17 | – | 23.1 | 18 | < 0.167 | 7 | 19 | Active | Active | O=C(CCc1ccccc1)N[C@H]1COC1=O | –
18 | – | 135 | 73.8 | < 0.167 | 16 | 100 | Active | Active | C[C@H]1OC(=O)[C@H]1NC(=O)CCc1ccccc1 | –
19 | – | 18.1 | 8.2 | 0.483 | < 1 | 19.1 | Active | Active | COc1ccc2cc(C(=O)N[C@H]3COC3=O)ccc2c1 | –
20 | 49200 | – | – | – | – | – | – | – | O=C(NCc1ccccc1)N[C@@H]1COC1=O | –
21 | – | 23.7 | 9.8 | < 0.167 | 2.7 | 19.5 | Active | Active | O=C(N[C@H]1COC1=O)c1ccc(C(=O)Oc2ccccc2)cc1 | –
22 | > 100000 | – | – | – | – | – | – | – | O=C(N[C@H](CO)C(=O)O)OCc1ccccc1 | –
23 | > 100000 | – | – | – | – | – | – | – | O=C(NC1CCC1=O)OCc1ccccc1 (racemic) | –
24 | – | 25.1 | 12.1 | 1.25 | 3.2 | 20.9 | Active | Active | CCOC(=O)c1ccc2cc(C(=O)N[C@H]3COC3=O)ccc2c1 | –
25 | 190 | 93.8 | 80.7 | < 0.167 | 87.7 | 80.4 | – | – | C[C@@H]1OC(=O)[C@H]1NC(=O)OC(C)(C)C | –
26 | > 80000 | 217 | 143 | 0.217 | 121 | 149 | – | – | C[C@H]1OC(=O)[C@H]1NC(=O)OC(C)(C)C | –
